Here are results for 18 compounds from article PMC5343109 (Acta Pharmaceutica Sinica. B, 2016).

“And” between values parts separate entries of the source, which are not always exact repeats. Equal values may be shown once. Marks after values point to notes of the source that are not given here.

As a reminder, the IC50 is the concentration that gives 50% inhibition. Lower therefore signals inhibition by little substance.

Data set [1] concerns carrageenan-induced rat paw edema. Description: carrageenan-induced rat paw edema anti-inflammatory activity. Format: in vivo, albino rats of Wistar strain. Conditions: for inhibition in vivo at 10 mg/kg: Rattus norvegicus, po, 4 h, read-out: Inhibition (anti-inflammatory activity), rat, oral dose 10 mg/kg body weight, after 4h; for Inhibition (anti-inflammatory activity) / Increase in paw edema / Activity relative to diclofenac sodium: rat; for Inhibition (anti-inflammatory activity) / Increase in paw edema: oral dose 10 mg/kg body weight; for Inhibition (anti-inflammatory activity): after 4h, 10 mg/kg; for Increase in paw edema: mean±SEM, n=6; for Activity relative to diclofenac sodium: oral dose 10 mg/kg, diclofenac sodium = 100. In a few lines:
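Wistar rats of either sex, 180–200 g, kept at 25 ± 2 °C, 50 ± 5% relative humidity and a 12 h light/dark cycle, with free food and water until testing. Paw edema after carrageenan was measured by digital plethysmometer. Six animals per group. Groups were compared by Student's t-test, with P < 0.05 taken as significant.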
In general terms: In the carrageenan paw model, swelling and tenderness develop within hours.

For data set [2], the system named is gastric mucosal tissue. Description: lipid peroxidation in the gastric mucosa. Type of data set: in vivo. Conditions: rats, mean±SEM.
Data set [3] has as its system TNF-α. Description: LPS-induced TNF-α production inhibition in mice. Type of data set: in vivo, mice (BALB/c). Conditions: for TNF-α inhibition: LPS-induced TNF-α production in mice, plasma ELISA, mean±SEM, n=6; for ID50: LPS-induced TNF-α release in mice.
Data set [4] in a line: DPPH free radical scavenging antioxidant assay. Conditions: 517 nm, 1 mmol/L concentration. Background: Loss of DPPH colour is used to gauge radical scavenging.
The target of data set [5] is p38α MAPK (Homo sapiens, UniProt Q16539). In words: p38α MAPK assay. Type of data set: biochemical.
p38α MAPK, sequence (Q16539 whole entry): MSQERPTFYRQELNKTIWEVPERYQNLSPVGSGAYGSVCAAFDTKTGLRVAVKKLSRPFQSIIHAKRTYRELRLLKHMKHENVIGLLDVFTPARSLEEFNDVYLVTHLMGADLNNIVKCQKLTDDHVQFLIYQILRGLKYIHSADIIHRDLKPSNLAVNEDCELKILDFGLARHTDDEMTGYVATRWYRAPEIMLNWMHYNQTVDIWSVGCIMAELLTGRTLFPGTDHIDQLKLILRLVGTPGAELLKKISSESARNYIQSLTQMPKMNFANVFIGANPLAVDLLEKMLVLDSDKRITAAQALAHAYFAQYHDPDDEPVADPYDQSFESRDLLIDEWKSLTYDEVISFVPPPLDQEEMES
Data set [6] has as its system gastric mucosa (ulcerogenic potential). Description: ulcerogenic test. Type of data set: in vivo. Conditions: rats, oral dose of 30 mg/kg, mean±SEM, n=6.

As to `NC(=O)Nc1ccc(-c2cc(-c3ccc(OCc4ccccc4)cc3)n(-c3cccc(Cl)c3)n2)cc1` [Compound 3b, 1-[4-[5-(4-(Benzyloxy)phenyl)-1-(3-chlorophenyl)-1H-pyrazol-3-yl]phenyl]urea], in data set [1], the inhibition in vivo at 10 mg/kg came out at 78.1%, the “Inhibition (anti-inflammatory activity)” value is 78.06 ^b %, the “Increase in paw edema” value came out at 0.37 ± 0.20 mL and the “Activity relative to diclofenac sodium” value was 95.52. In addition, the Lipid peroxidation in data set [2] (n=6) was 5.19±0.48 ^b nmol MDA/100 mg tissue. In data set [3], the TNF-α inhibition was 62.45±0.07 ^b %; the ID50 is 11.32 mg/kg and 11.32 ^b mg/kg.
With `C[S+]([O-])c1ccc(-c2nc(-c3ccncc3)c(-c3ccc(F)cc3)[nH]2)cc1` (stereo not shown) [SB 203580, reference compound], in data set [3], the TNF-α inhibition is given as 52.11±1.08 ^b %; the ID50 was 28.40 mg/kg and 28.40 ^b mg/kg.
For `COc1ccc(-n2nc(-c3ccc(NC(N)=O)cc3)cc2-c2ccc(OCc3ccccc3)cc2)cc1` [Compound 3o, 1-[4-[5-(4-(Benzyloxy)phenyl)-1-(4-methoxyphenyl)-1H-pyrazol-3-yl]phenyl]urea], the percentage antioxidant activity entry in data set [4] is “did not exhibit any significant antioxidant activity”. In addition, in data set [5], the IC50 came to 0.17 µM.
With `Cc1ccc(-n2nc(-c3ccc(NC(N)=O)cc3)cc2-c2ccc(OCc3ccccc3)cc2)cc1` [Compound 3l, 1-[4-[5-(4-(Benzyloxy)phenyl)-1-(4-methylphenyl)-1H-pyrazol-3-yl]phenyl]urea], the IC50 in data set [5] worked out at 0.169 ± 0.07 µM.
`Cc1cccc(-n2nc(-c3ccc(NC(N)=O)cc3)cc2-c2ccc(OCc3ccccc3)cc2)c1` [Compound 3k, 1-[4-[5-(4-(Benzyloxy)phenyl)-1-(3-methylphenyl)-1H-pyrazol-3-yl]phenyl]urea] registered an IC50 in data set [5] of 0.21 ± 0.11 µM.
As for `NC(=O)Nc1ccc(-c2cc(-c3ccc(OCc4ccccc4)cc3)n(-c3ccc(Cl)c(Cl)c3)n2)cc1` [Compound 3d, 1-[4-[5-(4-(Benzyloxy)phenyl)-1-(3,4-dichlorophenyl)-1H-pyrazol-3-yl]phenyl]urea], in data set [1], the inhibition in vivo at 10 mg/kg was 62.2%, the “Increase in paw edema” value turned out to be 0.64 ± 0.05 mL and the “Activity relative to diclofenac sodium” value is reported as 76.17. For the same compound, in data set [5], the IC50 came to 0.079 µM. The Severity index in data set [6] was 1.08±0.37 ^b. For the same compound, the TNF-α inhibition in data set [3] is reported as 52.60±2.16%.
As for `NC(=O)Nc1ccc(-c2cc(-c3ccc(OCc4ccccc4)cc3)n(-c3ccccc3Cl)n2)cc1` [Compound 3a, 1-[4-[5-(4-(Benzyloxy)phenyl)-1-(2-chlorophenyl)-1H-pyrazol-3-yl]phenyl]urea], in data set [1], the inhibition in vivo at 10 mg/kg was found to be 76.2%, the “Inhibition (anti-inflammatory activity)” value was 76.19 ^b %, the “Increase in paw edema” value came out at 0.40 ± 0.08 mL and the “Activity relative to diclofenac sodium” value was found to be 93.23. Further, the Lipid peroxidation in data set [2] (n=6) is 5.47±0.44 ^b nmol MDA/100 mg tissue. The compound further showed an IC50 in data set [5] of 0.039 ± 0.04 µM. In addition, the Severity index in data set [6] is 0.67±0.25 ^b. Moreover, in data set [3], the TNF-α inhibition is reported as 60.87±2.65 ^b % and the ID50 is given as 19.98 mg/kg.
The compound `NC(=O)Nc1ccc(-c2cc(-c3ccc(OCc4ccccc4)cc3)n(-c3ccc([N+](=O)[O-])cc3[N+](=O)[O-])n2)cc1` [Compound 3i, 1-[4-[5-(4-(Benzyloxy)phenyl)-1-(2,4-dinitrophenyl)-1H-pyrazol-3-yl]phenyl]urea] displayed an IC50 in data set [5] of 0.112 ± 0.04 µM.
In the case of `NC(=O)Nc1ccc(-c2cc(-c3ccc(OCc4ccccc4)cc3)n(-c3ccc(F)c(Cl)c3)n2)cc1` [Compound 3f, 1-[4-[5-(4-(Benzyloxy)phenyl)-1-(3-chloro-4-fluorophenyl)-1H-pyrazol-3-yl]phenyl] urea], the half-inhibitory concentration (IC50) in data set [5] stood at 0.11 ± 0.17 µM.
`NC(=O)Nc1ccc(-c2cc(-c3ccc(OCc4ccccc4)cc3)n(-c3ccc([N+](=O)[O-])cc3)n2)cc1` [Compound 3h, 1-[4-[5-(4-(Benzyloxy)phenyl)-1-(4-nitrophenyl)-1H-pyrazol-3-yl]phenyl]urea]: in data set [1], the inhibition in vivo at 10 mg/kg came to 68.4%, the “Increase in paw edema” value turned out to be 0.53 ± 0.12 mL and the “Activity relative to diclofenac sodium” value is reported as 83.67. The compound further yielded an IC50 in data set [5] of 0.067 µM. Further, in data set [6], the Severity index is 0.91±0.20. In addition, the TNF-α inhibition in data set [3] was 52.76±2.08%.
As to `O=C(O)Cc1ccccc1Nc1c(Cl)cccc1Cl` [Diclofenac sodium, diclofenac sodium, reference compound], in data set [1], the inhibition in vivo at 10 mg/kg was 81.6%, the “Increase in paw edema” value was determined as 0.31 ± 0.13 mL and the “Activity relative to diclofenac sodium” value amounted to 100. The compound also displayed a Lipid peroxidation in data set [2] (n=6) of 6.52±0.42 nmol MDA/100 mg tissue. This compound also yielded a Lipid peroxidation in data set [2] (n=6, listed as diclofenac sodium) of 6.52 ± 0.42 nmol MDA/100 mg tissue. The same compound yielded a Severity index in data set [6] of 1.83±0.27.
As for `Cc1ccccc1-n1nc(-c2ccc(NC(N)=O)cc2)cc1-c1ccc(OCc2ccccc2)cc1` [Compound 3j, 1-[4-[5-(4-(Benzyloxy)phenyl)-1-(2-methylphenyl)-1H-pyrazol-3-yl]phenyl]urea], the percentage antioxidant activity result in data set [4] is on record as “did not exhibit any significant antioxidant activity”. The compound also had an IC50 in data set [5] of 0.123 µM.
In the case of `COc1ccccc1-n1nc(-c2ccc(NC(N)=O)cc2)cc1-c1ccc(OCc2ccccc2)cc1` [Compound 3n, 1-[4-[5-(4-(Benzyloxy)phenyl)-1-(2-methoxyphenyl)-1H-pyrazol-3-yl]phenyl]urea], the percentage antioxidant activity result in data set [4] is listed as “did not exhibit any significant antioxidant activity”. Moreover, it took 0.206 ± 0.37 µM to reach half-maximal inhibition in data set [5] (IC50).
Compound `COc1ccc(O)c(C(C)(C)C)c1` [BHA, butylated hydroxy anisole, reference compound] yielded a percentage antioxidant activity in data set [4] of 71.53%.
Take `Cc1cccc(C)c1-n1nc(-c2ccc(NC(N)=O)cc2)cc1-c1ccc(OCc2ccccc2)cc1` [Compound 3m, 1-[4-[5-(4-(Benzyloxy)phenyl)-1-(2,6-dimethylphenyl)-1H-pyrazol-3-yl]phenyl]urea]: in data set [5], the IC50 was determined as 0.27 µM.
Consider `NC(=O)Nc1ccc(-c2cc(-c3ccc(OCc4ccccc4)cc3)n(-c3ccc(Cl)cc3)n2)cc1` [Compound 3c, 1-[4-[5-(4-(Benzyloxy)phenyl)-1-(4-chlorophenyl)-1H-pyrazol-3-yl]phenyl]urea], for which, in data set [1], the inhibition in vivo at 10 mg/kg amounted to 80.9%, the “Inhibition (anti-inflammatory activity)” value is listed as 80.93 ^b %, the “Increase in paw edema” value is 0.32 ± 0.06 mL and the “Activity relative to diclofenac sodium” value was determined as 99.03. In data set [4], this compound came in with a percentage antioxidant activity of 75.06%. The Lipid peroxidation in data set [2] (n=6) is given as 5.12±0.55 ^b nmol MDA/100 mg tissue. For the same compound, in data set [3], the TNF-α inhibition was found to be 62.56±0.24%; the ID50 is 9.67 mg/kg and 9.67 ^b mg/kg.
Regarding `NC(=O)Nc1ccc(-c2cc(-c3ccc(OCc4ccccc4)cc3)n(-c3ccc(F)cc3)n2)cc1` [Compound 3e, 1-[4-[5-(4-(benzyloxy)phenyl)-1-(4-fluorophenyl)-1H-pyrazol-3-yl]phenyl]urea], in data set [1], the inhibition in vivo at 10 mg/kg is 72.3%, the “Increase in paw edema” value turned out to be 0.47 ± 0.16 mL and the “Activity relative to diclofenac sodium” value is 88.50. For the same compound, in data set [2] (n=6), the Lipid peroxidation was 6.08±0.15 nmol MDA/100 mg tissue. This compound displayed an IC50 in data set [5] of 0.048 ± 0.01 µM. In data set [6], this compound came in with a Severity index of 0.83±0.22. Moreover, the TNF-α inhibition in data set [3] turned out to be 57.34±3.05%.
On to `NC(=O)Nc1ccc(-c2cc(-c3ccc(OCc4ccccc4)cc3)n(-c3ccc(Br)cc3)n2)cc1` [Compound 3g, 1-[4-[5-(4-(Benzyloxy)phenyl)-1-(4-bromophenyl)-1H-pyrazol-3-yl]phenyl]urea], for which, in data set [1], the inhibition in vivo at 10 mg/kg amounted to 74%, the “Inhibition (anti-inflammatory activity)” value is reported as 74.01 ^b %, the “Increase in paw edema” value worked out at 0.44 ± 0.06 mL and the “Activity relative to diclofenac sodium” value turned out to be 90.56. In addition, the Lipid peroxidation in data set [2] (n=6) is given as 6.02±0.17 ^a nmol MDA/100 mg tissue. Moreover, the Severity index in data set [6] is 0.75±0.27. For the same compound, the TNF-α inhibition in data set [3] is reported as 58.13±0.28%.
